From ChEMBL document CHEMBL4229460, “Design and biological evaluation of novel hybrids of 1, 5-diarylpyrazole and Chrysin for selective COX-2 inhibition” (Bioorg Med Chem, 2018)

How the values were obtained:
[1] = tested on: HeLa; test: Disruption of mitochondrial membrane potential in human HeLa cells assessed as collapse of the mitochondrial membrane potential at 1.25 uM after 12 hrs by JC1 staining based flow cytometry (reference value: 0.768%); assay type: functional
[2] = tested on: HeLa; test: Induction of apoptosis in human HeLa cells assessed as live cells at 5 uM after 48 hrs by Annexin-V-FITC/propidium iodide staining based flow cytometry (reference value: 95.1%); assay type: functional
Procedure, shortened: (§1)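 HeLa seeded at 2 × 10⁵ cells/well. Dose series was 0, 1.25, 2.5, 5 and 10 μM for 24 h; time course was 5 μM for 12, 24, 36 or 48 h. Trypsinized and washed in ice-cold PBS, then stained in binding buffer with Annexin V-FITC and PI for 10 min in the dark. Flow cytometry scored early (Annexin⁺/PI⁻) and late (Annexin⁺/PI⁺) apoptotic cells.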

[3] = target: T1, Prostaglandin G/H synthase 2 (Homo sapiens, UniProt P35354); test: Inhibition of COX2 (unknown origin) using arachidonic acid as substrate pretreated for 10 mins followed by substrate addition and measured after 2 mins by ELISA
T1 sequence (P35354 whole entry): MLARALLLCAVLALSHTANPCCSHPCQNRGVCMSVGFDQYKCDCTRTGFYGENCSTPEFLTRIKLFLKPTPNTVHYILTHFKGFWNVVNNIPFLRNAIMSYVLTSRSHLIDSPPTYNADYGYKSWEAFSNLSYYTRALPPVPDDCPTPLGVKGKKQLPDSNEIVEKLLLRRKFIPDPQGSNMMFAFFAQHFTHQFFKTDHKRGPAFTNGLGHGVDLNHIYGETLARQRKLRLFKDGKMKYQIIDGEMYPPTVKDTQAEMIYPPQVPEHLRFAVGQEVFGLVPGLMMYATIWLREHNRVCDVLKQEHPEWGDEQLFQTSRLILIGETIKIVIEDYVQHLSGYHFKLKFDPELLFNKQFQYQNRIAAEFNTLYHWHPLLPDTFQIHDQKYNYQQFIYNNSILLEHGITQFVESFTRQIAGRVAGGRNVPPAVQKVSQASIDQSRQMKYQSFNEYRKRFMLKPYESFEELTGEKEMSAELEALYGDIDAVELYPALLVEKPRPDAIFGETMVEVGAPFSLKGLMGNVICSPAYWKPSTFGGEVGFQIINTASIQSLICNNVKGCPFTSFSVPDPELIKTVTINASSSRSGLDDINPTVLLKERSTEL

[4] = tested on: HeLa; test: Induction of apoptosis in human HeLa cells assessed as late apoptotic cells at 5 uM after 24 hrs by Annexin-V-FITC/propidium iodide staining based flow cytometry (reference value: 1.72 to 2.57%); assay type: functional; procedure, shortened: as §1
[5] = tested on: HeLa; test: Cell cycle arrest in human HeLa cells assessed as accumulation at S phase at 10 uM after 24 hrs by propidium iodide staining based flow cytometry (reference value: 18.16%); assay type: functional
[6] = tested on: HeLa; test: Induction of apoptosis in human HeLa cells assessed as early apoptotic cells at 5 uM after 12 hrs by Annexin-V-FITC/propidium iodide staining based flow cytometry (reference value: 1.24%); assay type: functional; procedure, shortened: as §1
[7] = tested on: A549; test: Antiproliferative activity against human A549 cells after 48 hrs by MTT assay; assay type: functional, cell-based; details: A549, 48 h
Procedure, shortened: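 Cells kept in DMEM with 10% FBS, penicillin/streptomycin, 37 °C, 5% CO₂. Seeded at 5 × 10⁴ cells/well and allowed to adhere 12 h. Exposed to 0, 0.1, 1, 10 and 100 μM (final) for 48 h. Viability read by MTT reduction at OD 570 nm with 630 nm reference. IC50 reported as mean ± SD of three independent experiments.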

[8] = tested on: HeLa; test: Induction of apoptosis in human HeLa cells assessed as necrotic cells at 5 uM after 24 hrs by Annexin-V-FITC/propidium iodide staining based flow cytometry (reference value: 0.242 to 1.12%); assay type: functional
Procedure, shortened: (§2)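 HeLa cells in DMEM with 10% FBS, penicillin/streptomycin, 37 °C, 5% CO₂; seeded 2 × 10⁵ cells/well in six-well plates, treated at 0, 1.25, 2.5, 5 and 10 μM for 24 h, or at 5 μM for 12, 24, 36 or 48 h. Cells trypsinized, washed in ice-cold PBS, stained in binding buffer with Annexin V-FITC and PI for 10 min in the dark, then analyzed by flow cytometry.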

[9] = tested on: HeLa; test: Cell cycle arrest in human HeLa cells assessed as accumulation at G2/M phase at 1.25 uM after 24 hrs by propidium iodide staining based flow cytometry (reference value: 21.45%); assay type: functional
[10] = tested on: HeLa; test: Cell cycle arrest in human HeLa cells assessed as accumulation at G2/M phase at 10 uM after 24 hrs by propidium iodide staining based flow cytometry (reference value: 21.45%); assay type: functional
[11] = tested on: HeLa; test: Induction of apoptosis in human HeLa cells assessed as early apoptotic cells at 10 uM after 24 hrs by Annexin-V-FITC/propidium iodide staining based flow cytometry (reference value: 2.98%); assay type: functional; procedure, shortened: as §1
[12] = tested on: HeLa; test: Cell cycle arrest in human HeLa cells assessed as accumulation at G1 phase at 1.25 uM after 24 hrs by propidium iodide staining based flow cytometry (reference value: 55.51%); assay type: functional
[13] = species: Homo sapiens; test: Selectivity index, ratio of IC50 for COX1 (unknown origin) to ratio of IC50 for COX2 (unknown origin)
Procedure, shortened: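 Enzyme ELISA kit: COX-1 or COX-2 preincubated with compound at 0, 1, 10 or 100 μM for 10 min at 37 °C in 0.1 M Tris-HCl pH 8.0, 5 mM EDTA, 2 mM phenol, 1 μM heme. Started with 100 μM arachidonic acid for 2 min at 37 °C, stopped with 1 M HCl. PGH₂ reduced by stannous chloride; PGF2α read by enzyme immunoassay at 450 nm. Index taken as the ratio of the COX IC50 values.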

[14] = target: Prostaglandin G/H synthase 1 (Homo sapiens, UniProt P23219); test: Inhibition of COX1 (unknown origin) using arachidonic acid as substrate pretreated for 10 mins followed by substrate addition and measured after 2 mins by ELISA; assay type: ADME
[15] = tested on: MCF7; test: Antiproliferative activity against human MCF7 cells after 48 hrs by MTT assay; assay type: functional, cell-based; details: MCF7, 48 h
[16] = tested on: HeLa; test: Induction of apoptosis in human HeLa cells assessed as late apoptotic cells at 5 uM after 48 hrs by Annexin-V-FITC/propidium iodide staining based flow cytometry (reference value: 2.57%); assay type: functional; procedure, shortened: as §1
[17] = tested on: HeLa; test: Disruption of mitochondrial membrane potential in human HeLa cells assessed as intact mitochondrial membrane at 2.5 uM after 12 hrs by JC1 staining based flow cytometry (reference value: 99.2%); assay type: functional
[18] = tested on: HeLa; test: Induction of apoptosis in human HeLa cells assessed as necrotic cells at 10 uM after 24 hrs by Annexin-V-FITC/propidium iodide staining based flow cytometry (reference value: 0.242%); assay type: functional; procedure, shortened: as §1
[19] = tested on: HeLa; test: Induction of apoptosis in human HeLa cells assessed as necrotic cells at 5 uM after 12 hrs by Annexin-V-FITC/propidium iodide staining based flow cytometry (reference value: 1.12%); assay type: functional; procedure, shortened: as §1
[20] = tested on: HeLa; test: Induction of apoptosis in human HeLa cells assessed as necrotic cells at 5 uM after 48 hrs by Annexin-V-FITC/propidium iodide staining based flow cytometry (reference value: 1.12%); assay type: functional; procedure, shortened: as §2
[21] = tested on: HeLa; test: Induction of apoptosis in human HeLa cells assessed as live cells at 10 uM after 24 hrs by Annexin-V-FITC/propidium iodide staining based flow cytometry (reference value: 94.6%); assay type: functional; procedure, shortened: as §1

Chain of Prostaglandin G/H synthase 1 (P23219 whole entry): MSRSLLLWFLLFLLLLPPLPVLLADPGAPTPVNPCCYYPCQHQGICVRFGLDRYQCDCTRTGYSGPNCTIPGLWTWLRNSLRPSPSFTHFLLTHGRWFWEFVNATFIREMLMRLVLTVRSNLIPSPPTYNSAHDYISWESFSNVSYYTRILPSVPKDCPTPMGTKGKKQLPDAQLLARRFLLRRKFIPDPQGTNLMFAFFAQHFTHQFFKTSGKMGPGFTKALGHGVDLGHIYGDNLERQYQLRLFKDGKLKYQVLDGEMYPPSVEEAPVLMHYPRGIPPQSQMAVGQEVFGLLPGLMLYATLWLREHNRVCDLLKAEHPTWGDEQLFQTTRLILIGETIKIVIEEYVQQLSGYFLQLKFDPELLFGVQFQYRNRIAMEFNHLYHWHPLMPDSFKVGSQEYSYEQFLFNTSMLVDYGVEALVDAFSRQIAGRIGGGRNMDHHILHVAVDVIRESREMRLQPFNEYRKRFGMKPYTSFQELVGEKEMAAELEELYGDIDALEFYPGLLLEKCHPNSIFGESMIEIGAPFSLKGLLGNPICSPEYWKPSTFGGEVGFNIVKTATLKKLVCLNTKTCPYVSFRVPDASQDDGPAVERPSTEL

IC50 [3]: 0.23 µM
IC50 [7]: 6.41 µM
Ratio IC50 [13]: 206
IC50 [14]: 47.5 µM
IC50 [15]: 3.23 µM
SMILES: COc1ccc(-c2cc(COC(=O)COc3cc(O)c4c(=O)cc(-c5ccccc5)oc4c3)nn2-c2ccc(C)cc2)cc1
Activity [1]: 3.1%
Activity [2]: 18.1%
Activity [4]: 0.9 - 7.15%
Activity [5]: 14.82%
Activity [6]: 22.7%
Activity [8]: 0.073 - 0.427%
Activity [9]: 13.65%
Activity [10]: 5.24%
Activity [11]: 36.8%
Activity [12]: 62.63%
Activity [16]: 7.54%
Activity [17]: 93.4%
Activity [18]: 0.325%
Activity [19]: 1.71%
Activity [20]: 1.43%
Activity [21]: 51.4%
